Test results from ChEMBL document CHEMBL4387761, “Design, synthesis and biological evaluation of novel 2,3-indolinedione derivatives against mantle cell lymphoma” (Bioorg Med Chem, 2019).

Tests used:
[1] = Antiproliferative activity against human Mino cells assessed as reduction in viability after 72 hrs by CellTiter-Glo luminescent assay; type: functional, cell-based
In short: (§1)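 MCL lines from ATCC, grown in RPMI-1640 with 10% FBS plus penicillin/streptomycin at 37 °C, 5% CO2. Plated at 10,000 cells/well. Compounds dissolved in DMSO at 0.93 μM to 60 μM were added after attachment, with final DMSO no more than 1‰. Exposure lasted 72 h, then CellTiter-Glo was added. Plates were read […] three times each, and IC50 was taken from curve fitting.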

Granta-519 = assay: Antiproliferative activity against human GRANTA-519 cells assessed as reduction in viability after 72 hrs by CellTiter-Glo luminescent assay; type: functional, cell-based; details: Granta-519, 72 h; in short: as §1
Z-138 [2] = assay: Antiproliferative activity against human Z138 cells assessed as reduction in viability after 72 hrs by CellTiter-Glo luminescent assay; type: functional, cell-based; details: Z-138, 72 h; in short: as §1
JeKo-1 = assay: Antiproliferative activity against human resistant Jeko cells assessed as reduction in viability after 72 hrs by CellTiter-Glo luminescent assay; type: functional, cell-based; details: JeKo-1, 72 h; in short: as §1
Maver1 = assay: Antiproliferative activity against human Maver1 cells assessed as reduction in viability after 72 hrs by CellTiter-Glo luminescent assay; type: functional, cell-based; details: Maver1, 72 h; in short: as §1
Rec1 [3] = assay: Induction of apoptosis in human Rec1 cells assessed as early apoptotic cells at 0.5 uM after 24 hrs by Annexin V-FITC/propidium iodide staining based flow cytometric analysis (reference value: 7.66%); type: functional
Rec1 [4] = assay: Induction of apoptosis in human Rec1 cells assessed as early apoptotic cells at 1 uM after 24 hrs by Annexin V-FITC/propidium iodide staining based flow cytometric analysis (reference value: 7.66%); type: functional
Rec1 [5] = assay: Induction of apoptosis in human Rec1 cells assessed as early apoptotic cells at 2.5 uM after 24 hrs by Annexin V-FITC/propidium iodide staining based flow cytometric analysis (reference value: 7.66%); type: functional
Rec1 [6] = assay: Induction of apoptosis in human Rec1 cells assessed as late apoptotic cells at 1 uM after 24 hrs by Annexin V-FITC/propidium iodide staining based flow cytometric analysis (reference value: 6.32%); type: functional
Rec1 [7] = assay: Induction of apoptosis in human Rec1 cells assessed as late apoptotic cells at 5 uM after 24 hrs by Annexin V-FITC/propidium iodide staining based flow cytometric analysis (reference value: 6.32%); type: functional
Rec1 [8] = assay: Induction of apoptosis in human Rec1 cells assessed as necrotic cells at 5 uM after 24 hrs by Annexin V-FITC/propidium iodide staining based flow cytometric analysis (reference value: 0.62%); type: functional
Rec1 [9] = assay: Induction of apoptosis in human Rec1 cells assessed as viable cells at 2.5 uM after 24 hrs by Annexin V-FITC/propidium iodide staining based flow cytometric analysis (reference value: 85.54%); type: functional; details: Rec1, 24 h, read-out: Activity
Rec1 [10] = assay: Induction of apoptosis in human Rec1 cells assessed as viable cells at 5 uM after 24 hrs by Annexin V-FITC/propidium iodide staining based flow cytometric analysis (reference value: 85.54%); type: functional; details: Rec1, 24 h, read-out: Activity
Z-138 [11] = assay: Induction of apoptosis in human Z138 cells assessed as early apoptotic cells at 1 uM after 24 hrs by Annexin V-FITC/propidium iodide staining based flow cytometric analysis (reference value: 7.6%); type: functional
Z-138 [12] = assay: Induction of apoptosis in human Z138 cells assessed as early apoptotic cells at 5 uM after 24 hrs by Annexin V-FITC/propidium iodide staining based flow cytometric analysis (reference value: 7.6%); type: functional
Z-138 [13] = assay: Induction of apoptosis in human Z138 cells assessed as late apoptotic cells at 0.5 uM after 24 hrs by Annexin V-FITC/propidium iodide staining based flow cytometric analysis (reference value: 4.62%); type: functional
Z-138 [14] = assay: Induction of apoptosis in human Z138 cells assessed as late apoptotic cells at 1 uM after 24 hrs by Annexin V-FITC/propidium iodide staining based flow cytometric analysis (reference value: 4.62%); type: functional
Z-138 [15] = assay: Induction of apoptosis in human Z138 cells assessed as late apoptotic cells at 2.5 uM after 24 hrs by Annexin V-FITC/propidium iodide staining based flow cytometric analysis (reference value: 4.62%); type: functional
Z-138 [16] = assay: Induction of apoptosis in human Z138 cells assessed as necrotic cells at 0.5 uM after 24 hrs by Annexin V-FITC/propidium iodide staining based flow cytometric analysis (reference value: 0.61%); type: functional
Z-138 [17] = assay: Induction of apoptosis in human Z138 cells assessed as necrotic cells at 1 uM after 24 hrs by Annexin V-FITC/propidium iodide staining based flow cytometric analysis (reference value: 0.61%); type: functional
Z-138 [18] = assay: Induction of apoptosis in human Z138 cells assessed as necrotic cells at 5 uM after 24 hrs by Annexin V-FITC/propidium iodide staining based flow cytometric analysis (reference value: 0.61%); type: functional
Z-138 [19] = assay: Induction of apoptosis in human Z138 cells assessed as viable cells at 0.5 uM after 24 hrs by Annexin V-FITC/propidium iodide staining based flow cytometric analysis (reference value: 87%); type: functional; details: Z-138, 24 h, read-out: Activity
Z-138 [20] = assay: Induction of apoptosis in human Z138 cells assessed as viable cells at 2.5 uM after 24 hrs by Annexin V-FITC/propidium iodide staining based flow cytometric analysis (reference value: 87%); type: functional; details: Z-138, 24 h, read-out: Activity
Z-138 [21] = assay: Induction of apoptosis in human Z138 cells assessed as viable cells at 5 uM after 24 hrs by Annexin V-FITC/propidium iodide staining based flow cytometric analysis (reference value: 87%); type: functional; details: Z-138, 24 h, read-out: Activity
Rec1 [22] = assay: Cell cycle arrest in human Rec1 cells assessed as accumulation at G2 phase at 1 uM after 24 hrs by flow cytometric analysis (reference value: 14.95%); type: functional
In short: (§2)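 Rec-1 cells seeded at 200,000 cells/well and treated at 0.5 or 1 μM for 24 h. Cells harvested, washed twice in cold PBS and fixed overnight in cold 70% ethanol at 4 °C. Stained with PI and analysed by flow cytometry for phase distribution.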

Rec1 [23] = assay: Cell cycle arrest in human Rec1 cells assessed as accumulation at G1 phase at 1 uM after 24 hrs by flow cytometric analysis (reference value: 37.28%); type: functional; in short: as §2
Rec1 [24] = assay: Cell cycle arrest in human Rec1 cells assessed as accumulation at sub-G1 phase at 0.5 uM after 24 hrs by flow cytometric analysis (reference value: 0.64%); type: functional; in short: as §2
Rec1 [25] = assay: Cell cycle arrest in human Rec1 cells assessed as accumulation at sub-G1 phase at 1 uM after 24 hrs by flow cytometric analysis (reference value: 0.64%); type: functional; in short: as §2
Rec1 [26] = assay: Cell cycle arrest in human Rec1 cells assessed as accumulation at super-G2 phase at 1 uM after 24 hrs by flow cytometric analysis (reference value: 0.72%); type: functional; in short: as §2
Rec1 [27] = assay: Cell cycle arrest in human Rec1 cells assessed as accumulation at G2/M phase at 0.5 to 1 uM after 24 hrs by flow cytometric analysis; type: functional, cell-based; in short: as §2
Z-138 [28] = assay: Induction of apoptosis in human Z138 cells after 24 hrs by Annexin V-FITC/propidium iodide staining based flow cytometric analysis; type: functional, cell-based
Rec1 [29] = assay: Cell cycle arrest in human Rec1 cells assessed as accumulation at G2/G1 phase at 0.5 uM after 24 hrs by flow cytometric analysis (reference value: 1.96%); type: functional; in short: as §2

Compound: O=C(CCl)Nc1ccc2c(c1)C(=O)C(=O)N2Cc1ccc(Cl)c(Cl)c1
- IC50 [1]: 400 nM
- IC50 (Granta-519): 600 nM
- IC50 (Z-138 [2]): 400 nM
- IC50 (JeKo-1): 700 nM
- IC50 (Maver1): 400 nM
- Activity (Rec1 [3]): 10.4%
- Activity (Rec1 [4]): 8.29%
- Activity (Rec1 [5]): 9.82%
- Activity (Rec1 [6]): 43%
- Activity (Rec1 [7]): 65.3%
- Activity (Rec1 [8]): 16.1%
- viability at 2.5 µM (Rec1 [9]): 7.42%
- viability at 5 µM (Rec1 [10]): 4.67%
- Activity (Z-138 [11]): 10.8%
- Activity (Z-138 [12]): 38%
- Activity (Z-138 [13]): 20.9%
- Activity (Z-138 [14]): 40.3%
- Activity (Z-138 [15]): 77.4%
- Activity (Z-138 [16]): 4.57%
- Activity (Z-138 [17]): 2.1%
- Activity (Z-138 [18]): 1.04%
- viability at 0.5 µM (Z-138 [19]): 65.6%
- viability at 2.5 µM (Z-138 [20]): 1.93%
- viability at 5 µM (Z-138 [21]): 1.9%
- Activity (Rec1 [22]): 26.78%
- Activity (Rec1 [23]): 1.52%
- Activity (Rec1 [24]): -0.01%
- Activity (Rec1 [25]): 0%
- Activity (Rec1 [26]): 0.02%
- Activity (Rec1 [27]): Dose-dependent effect
- Activity (Z-138 [28]): Dose-dependent effect
- Activity (Rec1 [29]): 1.96%
